Source: ChEMBL document CHEMBL3994609, “Model-Based Discovery of Synthetic Agonists for the Zn2+-Sensing G-Protein-Coupled Receptor 39 (GPR39) Reveals Novel Biological Functions” (J Med Chem, 2017)
pEC50: −log10 of the molar value. ≈ marks a conversion by molar mass, not a printed value. Calls of active or inactive are those of the source. No cut-off for these calls is given here.

Key:
[1] = target: T1, G-protein coupled receptor 39 (Homo sapiens, UniProt O43194); assay: Agonist activity at human GPR39 expressed in HEK293 cells co-expressing Galphaq assessed as myo-[2-3H]inositol phosphate accumulation measured after 75 mins by scintillation proximity assay; assay type: functional, cell-based
T1 sequence (O43194 whole entry): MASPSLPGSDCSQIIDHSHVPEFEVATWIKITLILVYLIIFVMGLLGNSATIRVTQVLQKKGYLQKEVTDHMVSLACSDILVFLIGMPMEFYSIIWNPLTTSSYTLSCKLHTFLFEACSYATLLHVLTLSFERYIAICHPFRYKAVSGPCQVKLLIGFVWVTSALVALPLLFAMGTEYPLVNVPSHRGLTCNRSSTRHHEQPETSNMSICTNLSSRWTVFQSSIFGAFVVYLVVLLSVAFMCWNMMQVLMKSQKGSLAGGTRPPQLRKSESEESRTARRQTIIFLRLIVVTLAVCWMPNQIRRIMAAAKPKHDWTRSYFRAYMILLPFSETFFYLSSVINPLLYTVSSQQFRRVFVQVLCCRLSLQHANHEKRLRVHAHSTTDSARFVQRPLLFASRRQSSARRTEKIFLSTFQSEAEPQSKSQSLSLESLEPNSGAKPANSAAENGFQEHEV

[2] = target: T1, G-protein coupled receptor 39; assay: Agonist activity at human GPR39 expressed in HEK293 cells co-expressing Galphaq assessed as myo-[2-3H]inositol phosphate accumulation in presence of 10 uM Zn2+ measured after 75 mins by scintillation proximity assay; assay type: functional, cell-based
[3] = target: T2, G-protein coupled receptor 39 (Homo sapiens) (UniProt O43194); assay: Agonist activity at GPR39 (unknown origin) expressed in COS7 cells co-expressing Galphas assessed as increase in intracellular cAMP level measured after 30 mins by chemiluminescence assay; assay type: functional, cell-based
T2 sequence (whole entry): T1 sequence (O43194 whole entry)

[4] = target: T2, G-protein coupled receptor 39 (Homo sapiens); assay: (§1) Agonist activity at GPR39 (unknown origin) expressed in COS7 cells co-expressing Galphas assessed as increase in intracellular cAMP level in presence of 3 uM Zn2+ measured after 30 mins by chemiluminescence assay; assay type: functional, cell-based
[5] = target: T1, G-protein coupled receptor 39; assay: as §1; assay type: functional, cell-based
[6] = target: Growth hormone secretagogue receptor type 1 (Homo sapiens) (UniProt Q92847); assay: Agonist activity at human ghrelin receptor ([…]) assessed as myo-[2-3H]inositol phosphate accumulation measured after 75 mins by scintillation proximity assay; assay type: functional
[7] = target: Motilin receptor (Homo sapiens) (UniProt O43193); assay: Agonist activity at human motilin receptor (412 residues) assessed as myo-[2-3H]inositol phosphate accumulation measured after 75 mins by scintillation proximity assay; assay type: functional
[8] = target: Neuromedin-U receptor 2 (Homo sapiens) (UniProt Q9GZQ4); assay: Agonist activity at human NMU2 receptor assessed as myo-[2-3H]inositol phosphate accumulation measured after 75 mins by scintillation proximity assay; assay type: functional
[9] = Apparent permeability from apical to basolateral side in human Caco2 cells by LC-MS/MS analysis; assay type: ADME, cell-based; conditions: Caco-2
[10] = Intrinsic clearance in human liver microsomes assessed per mg protein at 3 uM measured after 45 mins by LC-MS/MS analysis; assay type: ADME, microsome; conditions: read-out: CLH
[11] = Half life in human liver microsomes at 3 uM measured by LC-MS/MS analysis; assay type: ADME, microsome
[12] = target: T3, C-C chemokine receptor type 1 (Homo sapiens) (UniProt P32246); assay: Agonist activity at full length human CCR1 assessed as myo-[2-3H]inositol phosphate accumulation measured after 75 mins by scintillation proximity assay; assay type: functional
T3 sequence (whole entry): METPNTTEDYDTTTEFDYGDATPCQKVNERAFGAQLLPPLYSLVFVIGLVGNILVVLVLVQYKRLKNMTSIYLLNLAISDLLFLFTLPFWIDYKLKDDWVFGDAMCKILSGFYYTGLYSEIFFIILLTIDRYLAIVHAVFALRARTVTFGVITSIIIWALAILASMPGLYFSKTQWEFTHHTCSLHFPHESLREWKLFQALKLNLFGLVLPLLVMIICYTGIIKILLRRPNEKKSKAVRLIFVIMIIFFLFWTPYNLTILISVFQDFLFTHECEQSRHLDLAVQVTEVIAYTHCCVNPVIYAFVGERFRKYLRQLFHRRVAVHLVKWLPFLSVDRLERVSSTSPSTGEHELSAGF

[13] = target: C-C chemokine receptor type 5 (Macaca mulatta) (UniProt P61813); assay: Agonist activity at full length rhesus monkey CCR5 assessed as myo-[2-3H]inositol phosphate accumulation measured after 75 mins by scintillation proximity assay; assay type: functional
[14] = target: Neuromedin-U receptor 2 (Homo sapiens) (UniProt Q9GZQ4); assay: Agonist activity at human NMU2 receptor assessed as myo-[2-3H]inositol phosphate accumulation in presence of 10 uM Zn2+ measured after 75 mins by scintillation proximity assay; assay type: functional
[15] = target: T3, C-C chemokine receptor type 1 (Homo sapiens); assay: Agonist activity at full length human CCR1 assessed as myo-[2-3H]inositol phosphate accumulation in presence of 10 uM Zn2+ measured after 75 mins by scintillation proximity assay; assay type: functional
[16] = target: C-C chemokine receptor type 5 (Macaca mulatta) (UniProt P61813); assay: Agonist activity at full length monkey CCR5 assessed as myo-[2-3H]inositol phosphate accumulation in presence of 10 uM Zn2+ measured after 75 mins by scintillation proximity assay; assay type: functional
Pancreatic islet = assay: Induction of glucose-stimulated insulin release in mouse pancreatic islets at 1 uM pretreated for 24 hrs followed by glucose addition measured after 30 mins; assay type: functional, cell-based
Summary of the method: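 Islets isolated from GPR39-deficient mice and wild-type littermates on five independent days, 2 to 3 mice per day; insulin secretion measured with vehicle or 1 μM compound.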

[17] = Increase in CGRP-induced somatostatin release in primary gastric mucosal cells isolated from GPR39 deficient C57BL/6 mouse at 1 uM in presence of 10 uM of Zn2+ measured after 4 hrs by radioimmunoassay relative to control; assay type: functional, Primary gastric mucosal cell; conditions: in the assay text read “C57BL/6 mouse” for “GPR39 deficient C57BL/6 mouse”
[18] = test system: Primary gastric mucosal cell; assay: Induction of CGRP-induced somatostatin release in primary gastric mucosal cells isolated from GPR39 deficient C57BL/6 mouse at 1 uM in presence of 10 uM of Zn2+ measured after 4 hrs by radioimmunoassay; assay type: functional, cell-based
Summary of the method: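 Primary gastric mucosal cells from GPR39-KO mice, day after preparation, exposed to ligands (1 μM, 10 μM Zn2+) in triplicate for 4 h; supernatant somatostatin measured by in-house RIA and expressed as percent of medium-alone secretion; 10 nM CGRP used as a comparator stimulus; n=2.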

[19] = Aqueous solubility of the compound in phosphate buffered saline at pH 7.0 at 10 mM by turbidimetric method

Sequence of Neuromedin-U receptor 2 (Homo sapiens) (Q9GZQ4 whole entry): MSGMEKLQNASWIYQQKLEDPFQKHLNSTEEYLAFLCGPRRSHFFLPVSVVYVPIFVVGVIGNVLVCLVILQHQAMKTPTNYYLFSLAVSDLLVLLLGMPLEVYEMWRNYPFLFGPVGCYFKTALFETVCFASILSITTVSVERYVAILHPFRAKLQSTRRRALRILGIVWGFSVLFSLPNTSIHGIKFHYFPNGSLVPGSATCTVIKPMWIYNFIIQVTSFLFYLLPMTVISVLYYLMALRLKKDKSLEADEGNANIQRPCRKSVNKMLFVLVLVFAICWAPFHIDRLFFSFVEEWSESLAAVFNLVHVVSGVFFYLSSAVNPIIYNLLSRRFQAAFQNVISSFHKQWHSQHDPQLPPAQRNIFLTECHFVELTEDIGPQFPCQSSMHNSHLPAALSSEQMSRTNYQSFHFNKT
Sequence of Motilin receptor (Homo sapiens) (O43193 whole entry): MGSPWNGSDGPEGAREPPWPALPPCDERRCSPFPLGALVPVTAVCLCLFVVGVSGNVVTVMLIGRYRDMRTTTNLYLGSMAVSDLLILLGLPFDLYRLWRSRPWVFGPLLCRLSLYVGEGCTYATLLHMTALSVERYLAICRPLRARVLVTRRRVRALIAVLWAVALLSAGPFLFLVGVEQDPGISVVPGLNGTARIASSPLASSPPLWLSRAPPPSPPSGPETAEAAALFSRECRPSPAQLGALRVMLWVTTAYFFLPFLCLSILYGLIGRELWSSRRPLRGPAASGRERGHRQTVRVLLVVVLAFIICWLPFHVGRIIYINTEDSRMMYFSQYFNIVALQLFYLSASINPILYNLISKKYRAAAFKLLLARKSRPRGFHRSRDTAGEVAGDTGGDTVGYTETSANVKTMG
Sequence of Growth hormone secretagogue receptor type 1 (Homo sapiens) (Q92847 whole entry): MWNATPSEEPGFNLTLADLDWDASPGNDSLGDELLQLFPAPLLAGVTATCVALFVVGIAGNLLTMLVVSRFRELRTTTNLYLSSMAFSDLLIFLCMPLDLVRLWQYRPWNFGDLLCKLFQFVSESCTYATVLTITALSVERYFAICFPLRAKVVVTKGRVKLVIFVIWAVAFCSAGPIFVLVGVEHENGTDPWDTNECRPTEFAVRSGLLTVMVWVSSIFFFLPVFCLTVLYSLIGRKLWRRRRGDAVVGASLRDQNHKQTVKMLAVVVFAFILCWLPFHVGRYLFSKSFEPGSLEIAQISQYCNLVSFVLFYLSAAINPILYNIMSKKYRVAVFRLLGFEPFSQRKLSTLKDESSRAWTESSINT

With `Cc1nn(-c2ncnc3nc[nH]c23)c2c1C(c1ccc(F)cc1Cl)CC(=O)N2` (stereo not given) the pEC50 [1] was 6.55, the pEC50 [2] was 8.05 and the Activity [3] was “inactive”. For the same compound, the Activity [4] was “Dose-dependent effect”, the pEC50 [5] was 7.77 and the Activity [6] was “inactive”. For the same compound, the Activity [7] was “inactive”, the Activity [8] was “inactive” and the Papp A→B [9] was 250 nm/s. For the same compound, the microsomal CLint at 3 µM [10] was 23.7 µL/min/mg, the half-life at 3 µM [11] was 58 min and the Activity [12] was “inactive”. For the same compound, the Activity [13] was “inactive”, the Activity [14] was “inactive” and the Activity [15] was “inactive”. The Activity [16] was “inactive”, the Activity (Pancreatic islet) was “inactive” and the Activity [17] was 53%. For the same compound, the Activity [18] was “inactive” and the solubility kinetic at 10000 µM [19] was 65 µM (≈ 25.9 µg/mL).
